This is an account of results in paper PMC11516114 (Protein Science : A Publication of the Protein Society, 2024).

Structures are written as SMILES. Read-outs that look alike come from different tables or passages of the source.

Assay [1] deals with T1, wild-type HIF-2α PAS-B (Homo sapiens, UniProt Q99814). Put plainly: Isothermal titration calorimetry. The assay is classed as binding. The method in brief:
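Human HIF-2α PAS-B (residues 240–350), expressed with a cleavable His6-Gβ1 tag, purified by Ni2+ affinity, TEV cleavage, a second Ni2+ pass and size exclusion. ITC run at 25°C with protein (250–300 μM) titrated into 20 μM test compound: 25 injections, 250 s spacing, 350 rpm. Protein-into-buffer heats were subtracted.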
(In general: In ITC the heat of successive injections is recorded.)

Assay [2] concerns the target T1, wild-type HIF-2α PAS-B. As to conditions: previously measured, ref Key et al. [2009]; cited from earlier work.

A word on the Kd: it is the concentration at which binding is half-saturated.

T1 sequence (Q99814 240-350): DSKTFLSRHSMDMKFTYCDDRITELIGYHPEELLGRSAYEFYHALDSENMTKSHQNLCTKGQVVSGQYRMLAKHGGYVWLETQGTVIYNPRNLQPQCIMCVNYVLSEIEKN

Turning to `O=[N+]([O-])c1cc(C(F)(F)F)ccc1NCc1ccco1` [THS-020, N‐[(furan‐2‐yl)methyl]‐2‐nitro‐4‐(trifluoromethyl)aniline], the results for the Kd at wild-type HIF-2α PAS-B [1] and at wild-type HIF-2α PAS-B [2] were 1350 ± 110 nM and 1500 ± 700 nM, respectively.

Regarding `O=[N+]([O-])c1cc(C(F)(F)F)ccc1NCc1ccsc1` [THS-017, 2‐nitro‐N‐[(thiophen‐3‐yl)methyl]‐4‐(trifluoromethyl)aniline], the values for the dissociation constant Kd on wild-type HIF-2α PAS-B [1] and on wild-type HIF-2α PAS-B [2] were 600 ± 60 nM and 590 ± 50 nM, respectively.
